Results: PMC5903260 (British Journal of Clinical Pharmacology, 2018)
Where two headings read alike, the source gives them in different places. Values belong to the compound of their own block, whether it stands above or below them.

How the values were obtained:
[1] = assay type: in vivo, human; conditions: for measured plasma concentrations of metabolites: all samples after regorafenib eye drops, below LLOQ (2 μg l^−1); for Cmax: C max
Method in brief: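 Plasma was sampled from predose to 7 days after a single dose, or to 14 days after the last of 14 days' dosing, with dense early time points. Parent and metabolites M-2 and M-5 were measured by validated LC-MS/MS; LLOQ was 0.1 µg l⁻¹ for parent and 2 µg l⁻¹ for metabolites. AUC over dosing intervals, AUC₀₋tlast, Cav, Cmax, Cmin, t1/2 and accumulation ratios were derived, with log-normal ANOVA for dose proportionality.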

[2] = Safety, tolerability and functional ocular assessments in healthy volunteers; assay type: in vivo, human
Method in brief: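 Randomized, double-masked, placebo-controlled ascending-dose design: four cohorts of 12 healthy men (9 active, 3 placebo). Drops of 30 mg ml⁻¹ (25 μl) were given to the left eye as 0.75 mg once, or 0.75 mg bid or tid for 14 days, or 1.5 mg tid for 3 days then both eyes to 14 days. Ocular symptoms were scored 5 min post-dose on a four-point scale. Visual acuity was tested at 4 m per ETDRS protocol.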

[3] = Subject rating of treatment; assay type: in vivo, human; conditions: numerical rating scale 0 (none) to 10 (very severe); comparable with placebo
[4] = cited from earlier work
[5] = all regorafenib cohorts pooled (n = 36)

measured plasma concentrations of metabolites [1]: < 2 µg/L
Structure (SMILES): CNC(=O)c1cc(Oc2ccc(NC(=O)Nc3ccc(Cl)c(C(F)(F)F)c3)c(F)c2)cc[n+]1[O-] [M‐2]

measured plasma concentrations of metabolites [1]: < 2 µg/L
Structure (SMILES): NC(=O)c1cc(Oc2ccc(NC(=O)Nc3ccc(Cl)c(C(F)(F)F)c3)c(F)c2)cc[n+]1[O-] [M‐5]

Structure (SMILES): CNC(=O)c1cc(Oc2ccc(NC(=O)Nc3ccc(Cl)c(C(F)(F)F)c3)c(F)c2)ccn1 [Regorafenib]
C av0–8 ([1]; first dose, Cohort 1, 0.75 mg single dose, plasma, geometric mean/%CV (range)): 0.0377 ng/mL
C av0–8 ([1]; first dose, Cohort 3, 0.75 mg tid (2.25 mg day^−1), plasma, geometric mean/%CV (range)): 0.0352 ng/mL
C av0–8 ([1]; first dose, Cohort 4, 1.5 mg tid (9.0 mg day^−1), plasma, geometric mean/%CV (range)): 0.0564 ng/mL
Tmax ([1]; human, plasma, topical, tmax,md (time to reach maximum plasma concentration following multiple drug administration), individual subjects, after the last dose): 0 to 12 h
Cav0–12md (average concentration over the 12h dosing interval) ([1]; last dose, 0.75 mg bid (Cohort 2)): 3.39 ng/mL
C av0–8,md ([1]; last dose, Cohort 3, 0.75 mg tid (2.25 mg day^−1), geometric mean/%CV (range)): 4.01 ng/mL
C av0–8,md ([1]; last dose, Cohort 4, 1.5 mg tid (9.0 mg day^−1), geometric mean/%CV (range)): 12.2 ng/mL
AUC ([1]; male, human, plasma, topical, 0.75 mg): 40.7 ng·h/mL
AUC(0-t) ([1]; male, human, plasma, topical, 0.75 mg, AUC 0–8, first dose, Cohort 2, 0.75 mg bid (1.5 mg day^−1), geometric mean/%CV (range)): 0.255 ng·h/mL
AUC(0-t) ([1]; male, human, plasma, topical, 0.75 mg, AUC 0–8, first dose, Cohort 3, 0.75 mg tid (2.25 mg day^−1), geometric mean/%CV (range)): 0.282 ng·h/mL
AUC(0-t) ([1]; male, human, plasma, topical, 0.75 mg, AUC0–tlast, Cohort 1, 0.75 mg single dose): 39.2 ng·h/mL
Cmax ([1]; male, human, plasma, topical, 0.75 mg, first dose, Cohort 1, 0.75 mg single dose, geometric mean/%CV (range)): 0.42 ng/mL
Cmax ([1]; male, human, plasma, topical, 0.75 mg, first dose, Cohort 2, 0.75 mg bid (1.5 mg day^−1), geometric mean/%CV (range)): 0.234 ng/mL
Cmax ([1]; male, human, plasma, topical, 0.75 mg, first dose, Cohort 3, 0.75 mg tid (2.25 mg day^−1), geometric mean/%CV (range)): 0.186 ng/mL
Tmax ([1]; male, human, plasma, topical, 0.75 mg, t max, first dose, Cohort 1, 0.75 mg single dose, median (range)): 24 h
Tmax ([1]; male, human, plasma, topical, 0.75 mg, t max, first dose, Cohort 2, 0.75 mg bid (1.5 mg day^−1), median (range)): 11.9 h
Tmax ([1]; male, human, plasma, topical, 0.75 mg, t max, first dose, Cohort 3, 0.75 mg tid (2.25 mg day^−1), median (range)): 7.92 h
AUC(0-t) ([1]; male, human, plasma, topical, 1.5 mg, AUC 0–8, first dose, Cohort 4, 1.5 mg tid (9.0 mg day^−1), geometric mean/%CV (range)): 0.451 ng·h/mL
Cmax ([1]; male, human, plasma, topical, 1.5 mg, first dose, Cohort 4, 1.5 mg tid (9.0 mg day^−1), geometric mean/%CV (range)): 0.302 ng/mL
Tmax ([1]; male, human, plasma, topical, 1.5 mg, t max, first dose, Cohort 4, 1.5 mg tid (9.0 mg day^−1), median (range)): 8 h
day when steady state was reached ([1]; multiple-dose regimens, plasma concentrations): 7 days
safety and tolerability over the dose range ([2]; 0.75 mg single dose to 1.5 mg tid both eyes (9 mg day^−1), 30 mg ml^−1, 14 days): safe and well tolerated
eyelid redness and oedema, conjunctival hyperaemia and oedema ([2]; across all regorafenib cohorts): mild and comparable with the effects of placebo
subjects with a burning sensation [2, 5]: 25%
subjects with a foreign body sensation [2, 5]: 17%
subjects with a transient reduction in visual acuity [2, 5]: 31%
subjects with blurred vision after solicited questioning [2, 5]: 97%
subjects with increased lacrimation [2, 5]: 8%
subjects with itching [2, 5]: 17%
subjects with lid oedema [2, 5]: 8%
subjects with ocular/conjunctival redness [2, 5]: 19%
effect on electrocardiographic parameters ([2]; healthy volunteers, eye drops): No effect
pain and discomfort ratings [3]: mostly 0
apparent terminal elimination t1/2 after oral administration [4]: 20 to 30 h
